According to ChEMBL document CHEMBL2169814, “Structure-based design, synthesis, and characterization of dual hotspot small-molecule HIV-1 entry inhibitors” (J Med Chem, 2012):
Active and inactive are the calls of the source. No cut-off for these calls is given here.

Tests used:
[1] = Inhibition of ampotrophic murine leukemia virus envelope glycoprotein assessed as inhibition of viral entry in canine Cf2Th cells expressing human CD4 and CCR5 after 2 to 4 hrs by luciferase activity based luminescence assay
[2] = test system: Human immunodeficiency virus 1; assay: Antiviral activity against HIV-1 YU2 infected in canine Cf2Th-CCR5 cells assessed as activation of viral infectivity after 2 to 4 hrs by luminometer relative to JRC-I-191; format: functional, organism-based
[3] = test system: Human immunodeficiency virus 1; assay: Increase in binding of minimal core of HIV1 YU2 gp120 into 17b in canine Cf2Th-CCR5 by SPR assay
[4] = test system: Human immunodeficiency virus 1; assay: Increase in binding of full length of HIV1 YU2 gp120 expressed into 17b in canine Cf2Th-CCR5 by SPR assay
[5] = Inhibition of recombinant HIV-1 YU2 envelope glycoprotein-120 assessed as inhibition of viral entry in canine Cf2Th cells expressing CD4/CCR5 after 2 to 4 hrs by luciferase activity based luminescence assay; format: cell-based, Human immunodeficiency virus 1
How it was run: (§1)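 Single-round luciferase-encoding recombinant HIV-1 pseudotyped with wild-type or mutant YU2 Env, made in 293T cells and dosed by RT units. Cf2Th/CD4-CCR5 cells seeded 24 h before. […] Cells lysed by freeze-thaw; luciferase read by luminometer.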

[6] = test system: Human immunodeficiency virus 1; assay: Antiviral activity against HIV-1 clade C Env pseudovirus assessed as geometric mean titer for virus neutralization to infect human TZM-bl cells by luciferase assay; format: functional, organism-based
How it was run: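 Env-pseudoviruses were made in 293T cells cotransfected with rev/env plasmid and the env-deficient pSGΔ3env backbone, then harvested at 2 days. Virus (MOI ~0.01–0.1) was preincubated 30 min at 37°C with serially diluted compound in medium containing 10% DMSO, in duplicate, then used to infect TZM-bl cells. Luciferase read-out; IC50 from a 5-parameter Hill fit; geometric mean across isolates.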

[7] = test system: Human immunodeficiency virus 1; assay: Antiviral activity against HIV-1 clade B Env pseudovirus assessed as geometric mean titer for virus neutralization to infect human TZM-bl cells by luciferase assay; format: functional, organism-based; settings: Human immunodeficiency virus 1, clade B
How it was run: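 Env-pseudoviruses made in 293T cells co-transfected with rev/env plasmid and env-deficient backbone (pSGΔ3env); supernatants harvested at 2 days, filtered. Virus (MOI ~0.01–0.1) preincubated 30 min at 37°C with serially diluted reagent (media with 10% DMSO), duplicate wells, then used to infect TZM-bl cells. Luciferase read-out; 5-parameter hill fit gives IC50/IC80; geometric mean titer across isolates.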

[8] = Inhibition of recombinant HIV-1 ADA envelope glycoprotein-120 assessed as inhibition of viral entry in canine Cf2Th cells expressing CD4/CCR5 after 2 to 4 hrs by luciferase activity based luminescence assay; format: cell-based, Human immunodeficiency virus 1
How it was run: (§2)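 Single-round luciferase-reporter viruses were made in 293T cells with Gag-Pol packaging and Env plasmids (A-MLV Env plus rev), then normalized by RT activity. […] Cf2Th/CD4-CCR5 or CD4-CXCR4 targets were exposed for 2–4 h, cultured 48 h, lysed by freeze-thaw, and luciferase was read.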

[9] = Inhibition of recombinant HIV-1 89.6 envelope glycoprotein-120 assessed as inhibition of viral entry in canine Cf2Th cells expressing CD4/CCR5 after 2 to 4 hrs by luciferase activity based luminescence assay; format: cell-based, Human immunodeficiency virus 1
How it was run: as §2

[10] = Inhibition of recombinant HIV-1 HXBc2 envelope glycoprotein-120 assessed as inhibition of viral entry in canine Cf2Th cells expressing CD4/CCR5 after 2 to 4 hrs by luciferase activity based luminescence assay; format: cell-based, Human immunodeficiency virus 1
How it was run: as §2

[11] = Inhibition of recombinant HIV-1 KB9 envelope glycoprotein-120 assessed as inhibition of viral entry in canine Cf2Th cells expressing CD4/CCR5 after 2 to 4 hrs by luciferase activity based luminescence assay; format: cell-based, Human immunodeficiency virus 1
How it was run: as §2

[12] = Inhibition of recombinant HIV-1 JRFL envelope glycoprotein-120 assessed as inhibition of viral entry in canine Cf2Th cells expressing CD4/CCR5 after 2 to 4 hrs by luciferase activity based luminescence assay; format: cell-based, Human immunodeficiency virus 1
How it was run: as §2

[13] = test system: Human immunodeficiency virus 1; assay: Antiviral activity against HIV-1 YU2 infected in canine Cf2Th-CCR5 cells assessed as activation of viral infectivity after 2 to 4 hrs by luminometer relative to TS-II-224; format: functional, organism-based
[14] = test system: Human immunodeficiency virus 1; assay: Antiviral activity against HIV-1 YU2 infected in canine Cf2Th-CCR5 cells assessed as activation of viral infectivity after 2 to 4 hrs by luminometer relative to NBD-556; format: functional, organism-based
[15] = Binding affinity to HIV-1 YU2 gp120 at 80 to 130 uM by VP-ITC analysis; set-up: species or system Human immunodeficiency virus 1
[16] = test system: Envelope glycoprotein gp160 (Human immunodeficiency virus type 1 group M subtype B (isolate HXB2)(HIV-1)), P04578 [S375W]; assay: Inhibition of recombinant HIV-1 YU2 envelope glycoprotein-120 S375W mutant assessed as inhibition of viral entry in canine Cf2Th cells expressing CD4/CCR5 after 2 to 4 hrs by luciferase activity based luminescence assay; format: cell-based; settings: Human immunodeficiency virus 1
How it was run: as §1

[17] = Cytotoxicity against canine Cf2Th-CD4-CCR5 assessed as cell viability at 1 to 100 uM after 48 hrs by luminometer; format: cell-based, Canis lupus familiaris; settings: dog, thymocyte
How it was run: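 Cf2Th/CD4-CCR5 cells were seeded at 6×10^3/well 24 h ahead and exposed to compound at 1–100 μM (DMSO at 2% as control) for 2–4 h at 37°C. Medium was then topped up and cells were incubated 48 h at 37°C. After 30 min at room temperature, CellTiter-Glo was added for 5–10 min, and luminescence was read for 5 s.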

Row | SMILES | IC50 [1] | Activity [2] | Activity [3] | Activity [4] | IC50 [5] | Activity [6] | IC50 [7] | IC50 [8] | IC50 [9] | IC50 [10] | IC50 [11] | IC50 [12] | Activity [13] | Activity [14] | Kd [15] | Activity [16] | Activity [17]
1 | CN1C(C)(C)CC(NC(=O)C(=O)Nc2ccc(Cl)c(F)c2)CC1(C)C | 93.4 µM | Active | Active | Active | 48.8 µM | – | – | – | – | – | – | – | – | – | – | – | –
2 | CC1(C)CC(NC(=O)C(=O)Nc2ccc(Cl)cc2)CC(C)(C)N1 | > 100 µM | – | – | – | > 100 µM | Active | 29.3 µM | – | – | – | – | – | – | – | – | – | –
3 | N[C@H]1Cc2ccccc2[C@@H]1NC(=O)C(=O)Nc1ccc(Cl)c(F)c1 | 56.9 µM | – | Active | Active | 53.9 µM | – | – | 50 µM | 50 µM | 50 µM | 50 µM | 50 µM | Active | – | – | – | –
4 | CC1(C)CC(NC(=O)C(=O)Nc2ccc(Cl)c(F)c2)CC(C)(C)N1 | > 100 µM | – | – | – | 54.4 µM | – | – | – | – | – | – | – | – | Active | – | – | –
5 | N[C@@H]1Cc2ccccc2[C@H]1NC(=O)C(=O)Nc1ccc(Cl)c(F)c1 | 85.9 µM | – | Active | Active | 86.9 µM | – | – | 50 µM | 50 µM | 50 µM | 50 µM | 50 µM | Active | – | 1.1 µM | – | –
6 | CC1(C)CC(NC(=O)C(=O)Nc2ccc(Br)cc2)CC(C)(C)N1 | > 100 µM | – | – | – | > 100 µM | – | – | – | – | – | – | – | – | Active | 2.2 µM | – | –
7 | N=C(N)N[C@H]1Cc2ccccc2[C@@H]1NC(=O)C(=O)Nc1ccc(Cl)c(F)c1.O=CO | > 100 µM | – | Active | Active | 22.9 µM | Active | 7.9 µM | – | – | – | – | – | inactive | – | 0.25 µM | inactive | Non-toxic
8 | N=C(N)N[C@@H]1Cc2ccccc2[C@H]1NC(=O)C(=O)Nc1ccc(Cl)c(F)c1 | > 100 µM | – | Active | Active | 21.3 µM | Active | 8.9 µM | – | – | – | – | – | inactive | – | 0.3 µM | inactive | –
